Test results from paper PMC4902112 (Biochemistry, 2009).

Experiments:
[1] = target: T1, human tear lipocalin (TL) (Homo sapiens, UniProt P31025, W35Y); assay: fluorescence enhancement and blue shift on binding; details: TL 4 μM, DAUDA 2 μM, 10 mM sodium phosphate, pH 7.3; fluorescent probe
[2] = target: T1, human tear lipocalin (TL); assay: DAUDA fluorescence displacement; assay type: binding
[3] = target: human tear lipocalin (TL) (Homo sapiens, UniProt P31025, L123W/W35Y); assay: Trp fluorescence titration, one-site fit; assay type: binding
In short: (§1)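 Recombinant human TL single-Trp mutants: native Trp replaced by Tyr, one site changed to Trp. Expressed in E. coli BL21(DE3); purified by gel filtration and DEAE chromatography. About 14 μM protein in 10 mM sodium phosphate, pH 7.3, at room temperature, titrated with palmitic acid or its spin-labeled analogue. 2 min equilibration per addition. Excitation 295 nm, emission read at λmax. One-site fit gave apparent Kd and stoichiometry.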

[4] = target: human tear lipocalin (TL) (Homo sapiens, UniProt P31025, I75W/W35Y); assay: Trp fluorescence titration, one-site fit; assay type: binding
In short: as §1

[5] = target: human tear lipocalin (TL) (Homo sapiens, UniProt P31025, G121W/W35Y); assay: Trp fluorescence titration, one-site fit; assay type: binding
In short: as §1

[6] = target: human tear lipocalin (TL) (Homo sapiens, UniProt P31025, W35Y/Y115W); assay: Trp fluorescence titration, one-site fit; assay type: binding
In short: as §1

[7] = target: human tear lipocalin (TL) (Homo sapiens, UniProt P31025, L67W/W35Y); assay: Trp fluorescence titration, one-site fit; assay type: binding
In short: as §1

[8] = target: human tear lipocalin (TL) (Homo sapiens, UniProt P31025, M40W/W35Y); assay: Trp fluorescence titration, one-site fit; assay type: binding
In short: as §1

[9] = target: human tear lipocalin (TL) (Homo sapiens, UniProt P31025, C119W/W35Y); assay: Trp fluorescence titration, one-site fit; assay type: binding
In short: as §1

[10] = target: human tear lipocalin (TL) (Homo sapiens, UniProt P31025, L86W/W35Y); assay: Trp fluorescence titration, one-site fit; assay type: binding
In short: as §1

[11] = target: human tear lipocalin (TL) (Homo sapiens, UniProt P31025, I106W/W35Y); assay: Trp fluorescence titration, one-site fit; assay type: binding
In short: as §1

[12] = target: human tear lipocalin (TL) (Homo sapiens, UniProt P31025, T55W/W35Y); assay: Trp fluorescence titration, one-site fit; assay type: binding
In short: as §1

T1 sequence (P31025 19-176 W35Y): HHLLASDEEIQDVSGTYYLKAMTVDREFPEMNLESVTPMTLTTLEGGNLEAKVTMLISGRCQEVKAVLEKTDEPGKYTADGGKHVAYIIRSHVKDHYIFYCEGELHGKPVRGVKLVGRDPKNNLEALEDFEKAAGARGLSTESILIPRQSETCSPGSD
human tear lipocalin (TL) (Homo sapiens, UniProt P31025, L86W/W35Y), sequence (P31025 19-176 W35Y/L86W): as the sequence (P31025 19-176 W35Y) above, with L68W counted along it
human tear lipocalin (TL) (Homo sapiens, UniProt P31025, L123W/W35Y), sequence (P31025 19-176 W35Y/L123W): as the sequence (P31025 19-176 W35Y) above, with L105W counted along it
human tear lipocalin (TL) (Homo sapiens, UniProt P31025, M40W/W35Y), sequence (P31025 19-176 W35Y/M40W): as the sequence (P31025 19-176 W35Y) above, with M22W counted along it
human tear lipocalin (TL) (Homo sapiens, UniProt P31025, I106W/W35Y), sequence (P31025 19-176 W35Y/I106W): as the sequence (P31025 19-176 W35Y) above, with I88W counted along it
human tear lipocalin (TL) (Homo sapiens, UniProt P31025, W35Y/Y115W), sequence (P31025 19-176 W35Y/Y115W): as the sequence (P31025 19-176 W35Y) above, with Y97W counted along it
human tear lipocalin (TL) (Homo sapiens, UniProt P31025, G121W/W35Y), sequence (P31025 19-176 W35Y/G121W): as the sequence (P31025 19-176 W35Y) above, with G103W counted along it
human tear lipocalin (TL) (Homo sapiens, UniProt P31025, L67W/W35Y), sequence (P31025 19-176 W35Y/L67W): as the sequence (P31025 19-176 W35Y) above, with L49W counted along it
human tear lipocalin (TL) (Homo sapiens, UniProt P31025, T55W/W35Y), sequence (P31025 19-176 W35Y/T55W): as the sequence (P31025 19-176 W35Y) above, with T37W counted along it
human tear lipocalin (TL) (Homo sapiens, UniProt P31025, I75W/W35Y), sequence (P31025 19-176 W35Y/I75W): as the sequence (P31025 19-176 W35Y) above, with I57W counted along it
human tear lipocalin (TL) (Homo sapiens, UniProt P31025, C119W/W35Y), sequence (P31025 19-176 W35Y/C119W): as the sequence (P31025 19-176 W35Y) above, with C101W counted along it

| SMILES | fluorescence enhancement and blue shift on binding [1] | IC50 [2] [µM] | Kd [3] [µM] | Kd [4] [µM] | Kd [5] [µM] | Kd [6] [µM] | Kd [7] [µM] | Kd [8] [µM] | Kd [9] [µM] | Kd [10] [µM] | Kd [11] [µM] | Kd [12] [µM] |
| --- | --- | --- | --- | --- | --- | --- | --- | --- | --- | --- | --- | --- |
| CN(C)c1cccc2c(S(=O)(=O)NCCCCCCCCCCC(=O)O)cccc12 [DAUDA, 11-((5-dimethylaminonaphthalene-1-sulfonyl)amino)undecanoic acid] | DAUDA increases significantly and exhibits a blue shift ... when bound to TL |  |  |  |  |  |  |  |  |  |  |  |
| CCCCCCCCCCCC(=O)O [LA] |  | 12.6 |  |  |  |  |  |  |  |  |  |  |
| CCCCCCCCCCCCCCCC(=O)O [PA] |  | 2.3 | 0.5 ± 0.1 | 0.5 ± 0.1 | 0.3 ± 0.1 | 0.4 ± 0.1 | 2.3 ± 0.2 | 0.9 ± 0.2 | 2.8 ± 0.5 | 0.3 ± 0.1 | 0.5 ± 0.2 | 5.8 ± 0.6 |
